Laboratory results taken from ChEMBL document CHEMBL2375356, “Design, synthesis and biological evaluation of new classes of thieno[3,2-d]pyrimidinone and thieno[1,2,3]triazine as inhibitor of vascular endothelial growth factor receptor-2 (VEGFR-2)” (Eur J Med Chem, 2013).
Values belong to the compound of their own block, whether it stands above or below them. Active and inactive are the calls of the source. No cut-off for these calls is given here.

Experiments:
[1] = biological target: Epidermal growth factor receptor (Homo sapiens) (UniProt P00533); test: Inhibition of EGFR phosphorylation in growth factor-stimulated HUVEC at 3 uM after 24 hrs
[2] = biological target: T1, Tyrosine-protein kinase receptor TYRO3 (Homo sapiens) (UniProt Q06418); test: Inhibition of DTK phosphorylation in growth factor-stimulated HUVEC at 3 uM after 24 hrs
T1 sequence (whole entry): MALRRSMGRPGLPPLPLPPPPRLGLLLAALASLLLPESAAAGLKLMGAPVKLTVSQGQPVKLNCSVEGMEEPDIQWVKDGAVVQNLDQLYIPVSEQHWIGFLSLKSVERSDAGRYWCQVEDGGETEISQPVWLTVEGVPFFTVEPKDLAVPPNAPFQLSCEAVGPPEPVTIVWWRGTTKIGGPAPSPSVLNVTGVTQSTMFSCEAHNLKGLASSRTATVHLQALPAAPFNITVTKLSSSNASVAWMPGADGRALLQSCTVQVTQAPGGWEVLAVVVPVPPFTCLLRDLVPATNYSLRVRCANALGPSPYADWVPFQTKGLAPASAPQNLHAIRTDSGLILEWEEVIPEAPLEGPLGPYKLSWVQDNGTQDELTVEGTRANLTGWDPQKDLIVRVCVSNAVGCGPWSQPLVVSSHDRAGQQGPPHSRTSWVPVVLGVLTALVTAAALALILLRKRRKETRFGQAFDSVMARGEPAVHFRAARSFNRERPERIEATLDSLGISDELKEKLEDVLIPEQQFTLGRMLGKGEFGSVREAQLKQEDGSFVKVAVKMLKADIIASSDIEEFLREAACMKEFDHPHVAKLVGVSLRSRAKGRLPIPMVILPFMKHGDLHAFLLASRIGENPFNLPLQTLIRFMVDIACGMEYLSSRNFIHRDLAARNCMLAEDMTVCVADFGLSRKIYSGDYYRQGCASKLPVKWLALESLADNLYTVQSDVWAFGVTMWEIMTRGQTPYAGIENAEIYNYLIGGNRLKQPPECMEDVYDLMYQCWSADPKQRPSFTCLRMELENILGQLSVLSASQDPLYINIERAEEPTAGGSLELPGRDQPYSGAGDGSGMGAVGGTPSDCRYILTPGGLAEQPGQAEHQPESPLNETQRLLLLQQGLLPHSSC

[3] = biological target: Tyrosine-protein kinase receptor Tie-1 (Homo sapiens) (UniProt P35590); test: Inhibition of TIE-1 phosphorylation in growth factor-stimulated HUVEC at 3 uM after 24 hrs
[4] = biological target: T2, Ephrin type-A receptor 6 (Homo sapiens) (UniProt Q9UF33); test: Inhibition of EPHA6 phosphorylation in growth factor-stimulated HUVEC at 3 uM after 24 hrs
T2 sequence (whole entry): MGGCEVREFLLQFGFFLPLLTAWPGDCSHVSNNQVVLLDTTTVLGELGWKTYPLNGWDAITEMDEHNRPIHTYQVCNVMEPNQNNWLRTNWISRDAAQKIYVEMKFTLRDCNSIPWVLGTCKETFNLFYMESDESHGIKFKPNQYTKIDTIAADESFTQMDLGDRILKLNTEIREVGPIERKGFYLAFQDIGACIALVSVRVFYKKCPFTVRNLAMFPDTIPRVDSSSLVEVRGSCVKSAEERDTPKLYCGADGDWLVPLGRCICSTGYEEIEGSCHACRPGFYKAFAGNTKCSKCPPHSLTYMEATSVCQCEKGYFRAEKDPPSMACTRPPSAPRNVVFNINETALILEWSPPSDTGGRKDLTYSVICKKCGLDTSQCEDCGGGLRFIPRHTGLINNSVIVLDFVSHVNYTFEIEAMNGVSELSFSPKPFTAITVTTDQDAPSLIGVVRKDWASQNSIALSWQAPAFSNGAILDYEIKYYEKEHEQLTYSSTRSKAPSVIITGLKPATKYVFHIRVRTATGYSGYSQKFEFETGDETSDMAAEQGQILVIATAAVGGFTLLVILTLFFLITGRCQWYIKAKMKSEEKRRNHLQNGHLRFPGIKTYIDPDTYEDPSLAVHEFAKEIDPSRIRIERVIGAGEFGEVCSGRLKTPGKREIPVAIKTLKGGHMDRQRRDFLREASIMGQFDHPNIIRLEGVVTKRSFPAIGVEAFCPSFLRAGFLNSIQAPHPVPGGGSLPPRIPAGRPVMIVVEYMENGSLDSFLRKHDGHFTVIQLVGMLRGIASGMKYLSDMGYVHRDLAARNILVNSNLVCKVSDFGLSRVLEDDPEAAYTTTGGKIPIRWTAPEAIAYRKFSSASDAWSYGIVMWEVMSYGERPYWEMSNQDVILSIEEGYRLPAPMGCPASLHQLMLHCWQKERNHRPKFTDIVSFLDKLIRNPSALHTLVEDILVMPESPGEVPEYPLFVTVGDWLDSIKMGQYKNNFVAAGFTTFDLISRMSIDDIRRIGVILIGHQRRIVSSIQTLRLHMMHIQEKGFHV

[5] = biological target: Tyrosine-protein kinase transmembrane receptor ROR2 (Homo sapiens) (UniProt Q01974); test: Inhibition of ROR2 phosphorylation in growth factor-stimulated HUVEC at 3 uM after 24 hrs
[6] = biological target: T3, Vascular endothelial growth factor receptor 2 (Homo sapiens, UniProt P35968); test: Inhibition of VEGFR2 phosphorylation in growth factor-stimulated HUVEC at 3 uM after 24 hrs
[7] = biological target: Vascular endothelial growth factor receptor 1 (Homo sapiens) (UniProt P17948); test: Inhibition of VEGFR1 phosphorylation in growth factor-stimulated HUVEC at 3 uM after 24 hrs
[8] = biological target: Tyrosine-protein kinase receptor UFO (Homo sapiens) (UniProt P30530); test: Inhibition of AXL phosphorylation in growth factor-stimulated HUVEC at 3 uM after 24 hrs
[9] = biological target: T3, Vascular endothelial growth factor receptor 2; test: Inhibition of human recombinant VEGFR2
HUVEC [10] = test: Cytostatic activity against HUVEC assessed as decrease in metabolic activity after 24 hrs by MTT assay; assay type: ADME, cell-based, Homo sapiens
In short: (§1)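 Primary HUVEC (passage ≤5) seeded at 20,000 cells/cm² in complete medium; after 24 h, exposed to test agent (0–100 µM) in RPMI 1640 + 2% heat-inactivated FCS for 24 h. MTT 0.4 mg/mL, 37 °C for 3 h; formazan dissolved in DMSO, absorbance read at 570/630 nm. Expressed as % variation vs untreated medium; mean ± SD, n = 3 in triplicate.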

HUVEC [11] = test: Cytotoxicity against HUVEC assessed as decrease in cell viability at 1 to 100 uM after 24 hrs by Hoechst 33258 staining method; assay type: cell-based; conditions: human
In short: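 HUVEC seeded at 20,000 cells/cm²; after 24 h, treated with test agent (0–100 µM) in RPMI 1640 + 2% FCS for 24 h. Cells lysed by freezing at −80 °C, lysates incubated with Hoechst 33258 for 1 h with agitation. Fluorescence read at ex 360/em 460 nm; expressed as % variation vs untreated; mean ± SD, n = 3 in triplicate.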

HUVEC [12] = test: cells; conditions: Homo sapiens, 24 h
HUVEC [13] = test: Cytostatic activity against HUVEC assessed as decrease in metabolic activity at 100 uM after 24 hrs by MTT assay relative to control; assay type: ADME, cell-based; set-up: scale not given: the % may be the effect or the level left; conditions: human; in short: as §1
HUVEC [14] = test: Cytostatic activity against HUVEC assessed as decrease in metabolic activity at 1.5 uM after 24 hrs by MTT assay relative to control; assay type: ADME, cell-based; set-up: scale not given: the % may be the effect or the level left; conditions: human; in short: as §1
[15] = biological target: Vascular endothelial growth factor receptor 1 (Homo sapiens) (UniProt P17948); test: Inhibition of VEGFR1 phosphorylation in growth factor-stimulated HUVEC

Vascular endothelial growth factor receptor 1 (Homo sapiens), sequence (P17948 whole entry): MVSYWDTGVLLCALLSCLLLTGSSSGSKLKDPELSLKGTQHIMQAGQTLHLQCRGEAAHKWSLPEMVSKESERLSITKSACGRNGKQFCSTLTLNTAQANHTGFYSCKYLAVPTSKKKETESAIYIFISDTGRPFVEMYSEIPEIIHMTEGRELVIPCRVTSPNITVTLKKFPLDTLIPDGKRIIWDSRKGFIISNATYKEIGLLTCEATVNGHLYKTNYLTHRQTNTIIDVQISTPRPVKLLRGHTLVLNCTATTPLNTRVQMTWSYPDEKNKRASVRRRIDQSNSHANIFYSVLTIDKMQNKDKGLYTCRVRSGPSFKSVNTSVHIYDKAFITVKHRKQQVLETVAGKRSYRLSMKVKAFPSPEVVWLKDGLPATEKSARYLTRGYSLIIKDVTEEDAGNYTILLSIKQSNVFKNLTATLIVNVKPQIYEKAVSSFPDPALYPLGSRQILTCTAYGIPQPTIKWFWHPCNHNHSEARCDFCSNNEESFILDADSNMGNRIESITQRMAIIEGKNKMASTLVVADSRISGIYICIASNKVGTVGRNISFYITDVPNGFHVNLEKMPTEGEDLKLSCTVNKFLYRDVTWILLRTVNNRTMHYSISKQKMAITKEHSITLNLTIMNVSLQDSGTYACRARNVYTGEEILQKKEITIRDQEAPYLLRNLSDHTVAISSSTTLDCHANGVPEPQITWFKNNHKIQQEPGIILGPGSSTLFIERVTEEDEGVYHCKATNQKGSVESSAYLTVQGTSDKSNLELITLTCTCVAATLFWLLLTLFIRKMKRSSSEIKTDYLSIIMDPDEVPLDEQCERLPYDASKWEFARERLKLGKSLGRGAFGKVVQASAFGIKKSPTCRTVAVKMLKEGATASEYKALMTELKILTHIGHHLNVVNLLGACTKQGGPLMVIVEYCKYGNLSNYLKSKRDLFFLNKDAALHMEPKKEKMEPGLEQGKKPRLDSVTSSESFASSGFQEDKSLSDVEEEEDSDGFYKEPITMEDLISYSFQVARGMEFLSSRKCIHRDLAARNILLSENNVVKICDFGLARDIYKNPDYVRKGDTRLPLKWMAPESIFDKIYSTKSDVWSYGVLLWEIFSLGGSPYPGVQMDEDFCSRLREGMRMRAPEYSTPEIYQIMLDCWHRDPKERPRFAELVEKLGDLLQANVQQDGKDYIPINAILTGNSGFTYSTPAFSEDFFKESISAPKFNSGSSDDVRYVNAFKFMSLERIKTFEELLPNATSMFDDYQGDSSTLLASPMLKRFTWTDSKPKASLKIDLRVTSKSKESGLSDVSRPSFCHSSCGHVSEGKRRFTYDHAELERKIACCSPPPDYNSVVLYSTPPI
T3 sequence (P35968 whole entry): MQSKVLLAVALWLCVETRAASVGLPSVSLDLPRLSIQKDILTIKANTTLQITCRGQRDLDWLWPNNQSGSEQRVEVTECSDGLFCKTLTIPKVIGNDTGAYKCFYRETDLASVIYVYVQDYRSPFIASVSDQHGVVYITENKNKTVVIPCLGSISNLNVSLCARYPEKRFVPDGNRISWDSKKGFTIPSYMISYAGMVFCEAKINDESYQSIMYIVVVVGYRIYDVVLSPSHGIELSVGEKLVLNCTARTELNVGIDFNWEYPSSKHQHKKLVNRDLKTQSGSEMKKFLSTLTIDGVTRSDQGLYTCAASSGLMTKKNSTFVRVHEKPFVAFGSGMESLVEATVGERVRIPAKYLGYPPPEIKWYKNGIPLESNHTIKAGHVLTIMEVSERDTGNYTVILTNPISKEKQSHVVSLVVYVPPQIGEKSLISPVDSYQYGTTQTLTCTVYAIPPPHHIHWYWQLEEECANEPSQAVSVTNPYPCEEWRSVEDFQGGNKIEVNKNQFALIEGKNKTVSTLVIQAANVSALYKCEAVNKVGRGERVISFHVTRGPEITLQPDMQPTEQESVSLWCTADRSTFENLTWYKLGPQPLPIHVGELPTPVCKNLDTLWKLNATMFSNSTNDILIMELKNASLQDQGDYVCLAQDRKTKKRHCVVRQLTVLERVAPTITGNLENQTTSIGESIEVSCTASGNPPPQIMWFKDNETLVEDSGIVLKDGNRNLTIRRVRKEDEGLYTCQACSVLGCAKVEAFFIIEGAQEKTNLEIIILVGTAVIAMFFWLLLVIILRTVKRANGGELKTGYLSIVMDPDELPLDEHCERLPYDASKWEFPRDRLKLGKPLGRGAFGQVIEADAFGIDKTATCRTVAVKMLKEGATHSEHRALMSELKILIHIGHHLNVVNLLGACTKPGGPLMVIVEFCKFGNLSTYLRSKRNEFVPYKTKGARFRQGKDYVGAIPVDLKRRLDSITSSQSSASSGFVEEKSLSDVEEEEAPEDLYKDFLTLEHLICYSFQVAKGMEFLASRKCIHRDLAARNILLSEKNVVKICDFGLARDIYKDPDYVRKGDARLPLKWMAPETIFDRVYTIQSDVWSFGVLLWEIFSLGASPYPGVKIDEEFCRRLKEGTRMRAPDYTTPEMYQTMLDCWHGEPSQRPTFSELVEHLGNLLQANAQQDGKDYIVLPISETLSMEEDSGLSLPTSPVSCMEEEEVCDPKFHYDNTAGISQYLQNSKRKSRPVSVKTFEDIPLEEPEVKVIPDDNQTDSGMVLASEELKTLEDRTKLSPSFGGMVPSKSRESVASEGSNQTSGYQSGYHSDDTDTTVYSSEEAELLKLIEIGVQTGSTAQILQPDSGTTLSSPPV
Tyrosine-protein kinase receptor UFO (Homo sapiens), sequence (P30530 whole entry): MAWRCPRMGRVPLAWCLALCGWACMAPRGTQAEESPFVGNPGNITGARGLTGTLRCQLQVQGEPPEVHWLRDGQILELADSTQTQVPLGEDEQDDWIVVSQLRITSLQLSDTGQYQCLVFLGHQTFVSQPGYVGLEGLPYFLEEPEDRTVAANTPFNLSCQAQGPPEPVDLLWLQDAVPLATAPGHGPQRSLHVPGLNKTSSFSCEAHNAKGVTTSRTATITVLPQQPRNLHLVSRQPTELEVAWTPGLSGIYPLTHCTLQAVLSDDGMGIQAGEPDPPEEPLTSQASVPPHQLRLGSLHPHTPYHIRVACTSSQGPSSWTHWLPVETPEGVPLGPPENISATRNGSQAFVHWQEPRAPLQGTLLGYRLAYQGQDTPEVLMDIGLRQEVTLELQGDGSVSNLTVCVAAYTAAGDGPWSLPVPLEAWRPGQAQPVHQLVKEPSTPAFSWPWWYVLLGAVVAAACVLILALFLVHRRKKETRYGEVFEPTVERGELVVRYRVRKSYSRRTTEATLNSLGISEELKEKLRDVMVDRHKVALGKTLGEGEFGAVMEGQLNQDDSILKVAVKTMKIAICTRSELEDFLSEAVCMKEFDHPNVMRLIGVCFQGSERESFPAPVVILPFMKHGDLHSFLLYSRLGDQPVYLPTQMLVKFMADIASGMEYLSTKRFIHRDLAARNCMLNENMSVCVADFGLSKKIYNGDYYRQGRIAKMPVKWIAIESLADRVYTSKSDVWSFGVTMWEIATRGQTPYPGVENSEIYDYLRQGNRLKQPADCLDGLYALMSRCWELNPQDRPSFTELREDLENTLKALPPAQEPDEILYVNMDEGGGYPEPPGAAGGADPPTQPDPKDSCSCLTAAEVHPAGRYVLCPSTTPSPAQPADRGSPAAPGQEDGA
Epidermal growth factor receptor (Homo sapiens), sequence (P00533 whole entry): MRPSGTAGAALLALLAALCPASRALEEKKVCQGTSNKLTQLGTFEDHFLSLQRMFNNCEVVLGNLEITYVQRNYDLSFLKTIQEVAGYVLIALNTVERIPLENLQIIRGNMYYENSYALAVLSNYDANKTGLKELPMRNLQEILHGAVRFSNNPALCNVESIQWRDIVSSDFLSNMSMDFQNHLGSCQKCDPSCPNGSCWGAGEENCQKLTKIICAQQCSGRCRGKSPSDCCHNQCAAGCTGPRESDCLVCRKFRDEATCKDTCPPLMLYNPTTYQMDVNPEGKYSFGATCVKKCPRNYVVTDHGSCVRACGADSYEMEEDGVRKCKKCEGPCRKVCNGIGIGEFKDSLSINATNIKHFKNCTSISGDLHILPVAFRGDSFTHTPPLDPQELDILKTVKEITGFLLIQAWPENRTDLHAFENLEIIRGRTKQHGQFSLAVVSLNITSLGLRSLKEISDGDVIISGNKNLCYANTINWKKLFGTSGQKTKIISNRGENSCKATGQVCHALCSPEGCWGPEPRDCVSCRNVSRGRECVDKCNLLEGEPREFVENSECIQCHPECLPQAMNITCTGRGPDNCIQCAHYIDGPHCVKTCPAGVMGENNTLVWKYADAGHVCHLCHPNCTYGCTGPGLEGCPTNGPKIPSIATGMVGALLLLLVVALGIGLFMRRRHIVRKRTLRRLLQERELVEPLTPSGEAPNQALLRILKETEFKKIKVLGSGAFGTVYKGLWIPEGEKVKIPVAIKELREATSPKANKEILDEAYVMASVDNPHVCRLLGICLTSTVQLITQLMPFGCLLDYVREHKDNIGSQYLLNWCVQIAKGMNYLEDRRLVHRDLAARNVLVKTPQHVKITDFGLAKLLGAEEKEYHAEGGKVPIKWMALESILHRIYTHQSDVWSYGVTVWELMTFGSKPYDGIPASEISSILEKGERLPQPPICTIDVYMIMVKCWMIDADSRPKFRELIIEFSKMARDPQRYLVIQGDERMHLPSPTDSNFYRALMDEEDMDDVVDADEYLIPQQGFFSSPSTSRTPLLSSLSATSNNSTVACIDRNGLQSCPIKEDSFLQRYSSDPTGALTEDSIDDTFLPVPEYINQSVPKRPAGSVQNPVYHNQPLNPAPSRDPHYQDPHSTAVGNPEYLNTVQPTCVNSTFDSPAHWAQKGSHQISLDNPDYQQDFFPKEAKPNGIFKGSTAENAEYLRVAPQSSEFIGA

inhibition [1]: Active | inhibition [2]: Active | inhibition [3]: Active | inhibition [4]: Active | inhibition [5]: Active | inhibition [6]: Active | inhibition [7]: Active | inhibition [8]: Active
Structure (SMILES): O=c1[nH]c(CN2CCCCC2)nc2cc(-c3cn(Cc4ccccc4)c4ccccc34)sc12 [listing 1 of 2 here]

IC50 [9]: 2250 nM
Structure (SMILES): O=c1[nH]c(CN2CCCCC2)nc2cc(-c3cn(Cc4ccccc4)c4ccccc34)sc12 [listing 2 of 2 here]

Structure (SMILES): O=C(O)C(O)C(O)C(=O)O.O=c1[nH]c(CN2CCCCC2)nc2cc(-c3cn(Cc4ccccc4)c4ccccc34)sc12
EC50 (HUVEC [10]; Homo sapiens, HUVEC): 12000 nM | Activity (HUVEC [10]; human, huvec): Dose-dependent effect | Activity (HUVEC [11]): Non-toxic | EC50 (HUVEC [12]): 31 nM | Activity (HUVEC [13]): 51% | Activity (HUVEC [14]): 9%

inhibition [15]: Active
Structure (SMILES): CCN(CC)CCNC(=O)c1c(C)[nH]c(/C=C2\C(=O)Nc3ccc(F)cc32)c1C [SUNITINIB]
EC50 (HUVEC [12]): 645 nM
